Measured values as given in ChEMBL document CHEMBL1212856, “Anti-Plasmodium activity of imidazolium and triazolium salts” (Bioorg Med Chem, 2010).

Tests used:
Plasmodium falciparum = test: Antiplasmodial activity against Plasmodium falciparum 3D7 after 72 by LDH assay; format: functional, organism-based
Summary of the method: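 Non-synchronous chloroquine-sensitive P. falciparum culture at 2% hematocrit and 2% parasitemia, in RPMI-10Pf with twofold serial compound dilutions from a 10 mg/mL DMSO stock. Incubated 72 h at 37 °C under 95% N₂, 3% CO₂, 2% O₂. Resuspended samples went into parasite-specific LDH mix, read at 595 nm after 1 h. IC50 by non-linear regression; mean ± standard error of four independent determinations.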

CHO = test: Cytotoxicity against CHO cells after 48 hrs by MTT assay; format: cell-based; settings: Cricetulus griseus
Summary of the method: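 CHO cells in RPMI-1640 with 10% fetal calf serum, 25 mM HEPES and gentamicin, grown to 50% confluency before dosing. Dilution series made from a 10 mg/mL DMSO stock, with DMSO-alone controls. After 48 h the medium was replaced with […] for 30 min.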

SMILES	IC50 (Plasmodium falciparum)	IC50 (CHO)
O=C(Cn1c[n+](CC(=O)c2ccc(Br)cc2)cn1)c1ccc(Br)cc1	10.9 µM	20.9 µM
c1nc[nH]n1 [1,2,4-TRIAZOLE]	2900 µM	1270 µM
C[n+]1c(-c2ccccc2)nn(Cc2ccc(Br)cc2)c1-c1ccccc1	1.68 µM	33 µM
Fc1c(F)c(F)c(-n2c[n+]3c(n2)CCC3)c(F)c1F	89 µM	303 µM
CSc1nn(-c2ccccc2)c[n+]1-c1ccccc1	69 µM	224 µM
O=[N+]([O-])c1ccc(Cn2cc[n+](Cc3ccc([N+](=O)[O-])cc3)c2)cc1	9 µM	–
O=C(Cn1cncn1)c1ccccc1	894 µM	334 µM
C[n+]1c(-c2ccccc2)nn(Cc2ccccc2)c1-c1ccccc1	7.8 µM	87 µM
CSc1nn(-c2ccccc2)c(C)[n+]1-c1ccccc1	3.1 µM	307 µM
C[n+]1c(-c2ccccc2)nn(CC(=O)CCc2ccccc2)c1-c1ccccc1	0.1 µM	143 µM
c1c[nH]cn1 [IMIDAZOLE]	368 µM	3680 µM
O=C(Cn1c[n+](Cc2ccccc2)cn1)c1ccccc1	73 µM	261 µM
C[n+]1cn(CC(=O)CCc2ccccc2)nc1-c1ccccc1	3.4 µM	237 µM

More lines, main results first:

IC50 (Plasmodium falciparum)	SMILES	IC50 (CHO)
17 µM	Fc1ccc(Cn2cc[n+](Cc3ccc(F)cc3)c2)cc1	56 µM
0.7 µM	Brc1ccc(Cn2cc[n+](Cc3ccc(Br)cc3)c2)cc1	172 µM
2 µM	Clc1ccccc1Cn1cc[n+](Cc2ccccc2Cl)c1	–
0.5 µM	O=C(Cn1cc[n+](CC(=O)c2ccc(Cc3ccccc3)cc2)c1)c1ccc(Cc2ccccc2)cc1	4.3 µM
3.3 µM	Clc1cccc(Cn2cc[n+](Cc3cccc(Cl)c3)c2)c1	–
100 µM	c1ccc(Cn2c[n+](Cc3ccccc3)cn2)cc1	74 µM
1.4 µM	Brc1ccccc1Cn1cc[n+](Cc2ccccc2Br)c1	–
9 µM	Clc1ccc(Cn2cc[n+](Cc3ccc(Cl)cc3)c2)cc1	–
5 µM	COc1ccc(Cn2cc[n+](Cc3ccc(OC)cc3)c2)cc1	30.6 µM
0.73 µM	Brc1ccc(Cn2cc[n+](Cc3ccc4ccccc4c3)c2)cc1	27 µM
0.9 µM	c1ccc(Cn2cc[n+](Cc3ccc4ccccc4c3)c2)cc1	–
16 µM	c1ccc(Cn2cc[n+](Cc3ccccc3)c2)cc1	–
2.6 µM	O=C(Cn1cc[n+](CC(=O)c2ccc(Cl)cc2)c1)c1ccc(Cl)cc1	53 µM
2.9 µM	Brc1ccc(C[n+]2ccn(Cc3ccccc3)c2)cc1	–
0.9 µM	c1ccc2cc(Cn3cc[n+](Cc4ccc5ccccc5c4)c3)ccc2c1	27 µM
0.35 µM	Ic1ccc(Cn2cc[n+](Cc3ccc(I)cc3)c2)cc1	33 µM
1.05 µM	Brc1cccc(Cn2cc[n+](Cc3cccc(Br)c3)c2)c1	–
